From ChEMBL document CHEMBL3351311 (ACS Med Chem Lett, 2014)
In brackets after ≈: the same amount, converted by molar mass. One block for each compound: values may come before it.

Key:
[1] = biological target: T1, cAMP and cAMP-inhibited cGMP 3',5'-cyclic phosphodiesterase 10A (Rattus norvegicus, UniProt Q9QYJ6); test: Inhibition of rat PDE10A expressed in Sf9 cells incubated for 60 mins using [3H]-cAMP substrate by scintillation counting method
T1 sequence (Q9QYJ6 whole entry): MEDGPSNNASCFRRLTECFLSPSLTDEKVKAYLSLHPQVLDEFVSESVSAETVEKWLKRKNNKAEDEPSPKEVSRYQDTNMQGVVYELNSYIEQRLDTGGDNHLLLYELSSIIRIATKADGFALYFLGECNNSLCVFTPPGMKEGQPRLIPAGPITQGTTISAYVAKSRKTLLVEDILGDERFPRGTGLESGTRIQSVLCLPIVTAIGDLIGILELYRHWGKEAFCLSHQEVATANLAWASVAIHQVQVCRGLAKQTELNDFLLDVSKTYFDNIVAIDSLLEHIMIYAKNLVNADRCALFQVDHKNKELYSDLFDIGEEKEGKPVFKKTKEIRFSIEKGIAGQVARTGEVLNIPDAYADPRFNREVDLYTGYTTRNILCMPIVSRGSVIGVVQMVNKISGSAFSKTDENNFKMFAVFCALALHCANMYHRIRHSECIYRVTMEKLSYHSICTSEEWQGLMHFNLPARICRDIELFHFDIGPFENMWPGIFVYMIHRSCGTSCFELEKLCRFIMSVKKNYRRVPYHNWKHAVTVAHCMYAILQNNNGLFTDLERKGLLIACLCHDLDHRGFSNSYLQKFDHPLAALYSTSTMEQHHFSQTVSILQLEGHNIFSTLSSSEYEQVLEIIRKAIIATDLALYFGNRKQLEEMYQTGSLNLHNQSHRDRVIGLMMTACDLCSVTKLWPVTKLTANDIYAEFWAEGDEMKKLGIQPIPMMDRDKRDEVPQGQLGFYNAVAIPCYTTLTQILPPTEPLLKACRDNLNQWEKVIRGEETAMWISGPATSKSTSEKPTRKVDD

[2] = Stability in human liver microsomes assessed as parent compound remaining after 15 mins; assay type: ADME; settings: read-out: Stability
In short: (§1)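 Incubated with human or rat liver microsomes for 15 min. Result is the percent of parent compound remaining.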

[3] = Stability in rat liver microsomes assessed as parent compound remaining after 15 mins; assay type: ADME; settings: read-out: Stability; in short: as §1
[4] = Formulatability in water at pH 3.6; assay type: physicochemical; settings: read-out: Activity
In short: (§2)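 Formulatability in mg/mL, tested in three vehicles: water at pH 3.6, 10% β-HP-CD at pH 3.6, and 20% HP-β-CD at pH 7.0.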

[5] = Formulatability in 10% beta-HP-CD at pH 3.6; assay type: physicochemical; settings: read-out: Activity; in short: as §2
[6] = Formulatability in 20% beta-HP-CD at pH 7.0; assay type: physicochemical; settings: read-out: Activity; in short: as §2
[7] = biological target: Cytochrome P450 2C19 (Homo sapiens, UniProt P33261); test: Inhibition of CYP2C19 in human liver microsomes; assay type: ADME
Cytochrome P450 2C19, sequence (P33261 whole entry): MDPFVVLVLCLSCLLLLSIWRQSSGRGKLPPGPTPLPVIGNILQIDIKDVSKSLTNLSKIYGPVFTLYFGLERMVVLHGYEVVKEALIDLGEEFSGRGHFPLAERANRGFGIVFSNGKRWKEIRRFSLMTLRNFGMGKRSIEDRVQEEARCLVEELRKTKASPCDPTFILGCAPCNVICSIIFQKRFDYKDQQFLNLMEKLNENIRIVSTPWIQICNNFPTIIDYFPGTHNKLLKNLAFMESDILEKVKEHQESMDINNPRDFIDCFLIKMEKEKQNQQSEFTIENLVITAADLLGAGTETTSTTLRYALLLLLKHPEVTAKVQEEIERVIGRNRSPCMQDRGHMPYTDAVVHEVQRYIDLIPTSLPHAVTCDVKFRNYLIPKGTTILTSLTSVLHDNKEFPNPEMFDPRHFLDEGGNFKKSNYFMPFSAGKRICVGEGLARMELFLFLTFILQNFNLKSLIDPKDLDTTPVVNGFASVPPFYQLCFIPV
In short: (§3)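 CYP2C19 and 3A4 were tested in a human liver microsomal CYP inhibition assay, with IC50 determination.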

[8] = biological target: Cytochrome P450 3A4 (Homo sapiens, UniProt P08684); test: Inhibition of CYP3A4 in human liver microsomes; assay type: ADME; in short: as §3
Cytochrome P450 3A4, sequence (P08684 whole entry): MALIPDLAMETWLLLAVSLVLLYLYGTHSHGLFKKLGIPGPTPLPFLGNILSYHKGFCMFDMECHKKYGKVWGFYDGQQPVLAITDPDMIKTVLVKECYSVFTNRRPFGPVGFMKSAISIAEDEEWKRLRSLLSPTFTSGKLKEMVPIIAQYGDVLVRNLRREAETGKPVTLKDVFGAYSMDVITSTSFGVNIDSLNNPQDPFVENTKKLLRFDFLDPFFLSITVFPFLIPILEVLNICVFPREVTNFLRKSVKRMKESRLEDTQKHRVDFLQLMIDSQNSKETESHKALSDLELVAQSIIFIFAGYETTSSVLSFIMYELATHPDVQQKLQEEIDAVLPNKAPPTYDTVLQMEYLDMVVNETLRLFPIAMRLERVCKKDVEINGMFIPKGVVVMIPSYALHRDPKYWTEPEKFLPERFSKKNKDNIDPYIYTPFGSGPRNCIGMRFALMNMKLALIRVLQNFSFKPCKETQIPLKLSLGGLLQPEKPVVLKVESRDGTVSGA

[9] = test system: Salmonella typhimurium; test: Mutagenicity in Salmonella typhimurium at <125 ug/mL by Ames-2 test; assay type: toxicity, organism-based; settings: salmonella enterica subsp. enterica serovar typhimurium
In short: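 In vitro colorimetric bacterial mutagenicity assay, adapted from the AMESII Mutagenicity Assay kit.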

[10] = test system: Plasma; test: Plasma concentration in Sprague-Dawley rat at 10 mg/kg, sc after 24 hrs; assay type: ADME, organism-based; set-up: dose 10 mg/kg, route subcutaneous; settings: in vivo, BLD = below limit of detection
In short: (§4)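 Male Sprague-Dawley rats, fed (n = 3), dosed 10 mg/kg s.c. at 1 mg/mL in 20% HP-β-CD, pH 7.0. Plasma (ng/mL) and brain (ng/g) levels were measured at 0.5, 1, 2, 4, 7 and 24 h, each with SD. The brain/plasma ratio is computed at each time point.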

[11] = test system: Brain; test: Drug level in Sprague-Dawley rat brain at 10 mg/kg, sc after 24 hrs; assay type: ADME, organism-based; set-up: dose 10 mg/kg, route subcutaneous; settings: in vivo, BLD = below limit of detection; in short: as §4
[12] = Ratio of drug level in brain to plasma of Sprague-Dawley rat at 10 mg/kg, sc after 0.5 hrs; assay type: ADME, organism-based; set-up: dose 10 mg/kg, route subcutaneous; settings: read-out: BPR; in short: as §4
[13] = Ratio of drug level in brain to plasma of Sprague-Dawley rat at 10 mg/kg, sc after 1 hr; assay type: ADME, organism-based; set-up: dose 10 mg/kg, route subcutaneous; settings: read-out: BPR; in short: as §4
[14] = Ratio of drug level in brain to plasma of Sprague-Dawley rat at 10 mg/kg, sc after 2 hrs; assay type: ADME, organism-based; set-up: dose 10 mg/kg, route subcutaneous; settings: read-out: BPR; in short: as §4
[15] = Ratio of drug level in brain to plasma of Sprague-Dawley rat at 10 mg/kg, sc after 4 hrs; assay type: ADME, organism-based; set-up: dose 10 mg/kg, route subcutaneous; settings: read-out: BPR; in short: as §4
[16] = Ratio of drug level in brain to plasma of Sprague-Dawley rat at 10 mg/kg, sc after 7 hrs; assay type: ADME, organism-based; set-up: dose 10 mg/kg, route subcutaneous; settings: read-out: BPR; in short: as §4
[17] = Half life in Sprague-Dawley rat at 2.5 mg/kg, iv; assay type: ADME, organism-based; set-up: dose 2.5 mg/kg, route intravenous; settings: in vivo
In short: (§5)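 Rats received 2.5 mg/kg i.v. Plasma kinetic parameters (t1/2, Cl, Vdss, AUC0-inf) are reported as mean (SD).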

[18] = Clearance in Sprague-Dawley rat at 2.5 mg/kg, iv; assay type: ADME, organism-based; set-up: dose 2.5 mg/kg, route intravenous; settings: in vivo; in short: as §5
[19] = Volume of distribution at steady state in Sprague-Dawley rat at 2.5 mg/kg, iv; assay type: ADME, organism-based; set-up: dose 2.5 mg/kg, route intravenous; settings: in vivo, read-out: Vdss
In short: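 Rats received an intravenous injection at 2.5 mg/kg. Plasma kinetics were followed and parameters reported as mean (SD).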

[20] = AUC (0 to infinity) in Sprague-Dawley rat at 2.5 mg/kg, iv; assay type: ADME, organism-based; set-up: time infinity, dose 2.5 mg/kg, route intravenous; settings: plasma; in short: as §5
[21] = Half life in Sprague-Dawley rat at 10 mg/kg, sc; assay type: ADME, organism-based; set-up: dose 10 mg/kg, route subcutaneous; settings: in vivo
In short: (§6)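 Male Sprague-Dawley rats, fed (n = 3), given 10 mg/kg s.c. as a 1 mg/mL solution in 20% HP-β-CD, pH 7.0. Plasma kinetic parameters are reported as mean (SD).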

[22] = Cmax in Sprague-Dawley rat at 10 mg/kg, sc; assay type: ADME, organism-based; set-up: dose 10 mg/kg, route subcutaneous; settings: in vivo; in short: as §6
[23] = Tmax in Sprague-Dawley rat at 10 mg/kg, sc; assay type: ADME, organism-based; set-up: dose 10 mg/kg, route subcutaneous; settings: in vivo
In short: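 Fed male Sprague-Dawley rats (n = 3) were dosed subcutaneously at 10 mg/kg, formulated at 1 mg/mL in 20% HP-β-CD, pH 7.0. Plasma kinetics were followed and reported as mean (SD).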

[24] = AUC (0 to infinity) in Sprague-Dawley rat at 10 mg/kg, sc; assay type: ADME, organism-based; set-up: time infinity, dose 10 mg/kg, route subcutaneous; settings: plasma; in short: as §6
[25] = Unbound fraction in Sprague-Dawley rat brain at 10 mg/kg, sc; assay type: ADME, organism-based; set-up: dose 10 mg/kg, route subcutaneous
[26] = Unbound fraction in Sprague-Dawley rat plasma at 10 mg/kg, sc; assay type: ADME, organism-based; set-up: dose 10 mg/kg, route subcutaneous
[27] = test system: Plasma; test: Free drug concentration in Sprague-Dawley rat brain at 10 mg/kg, sc after 1 hr; assay type: ADME, organism-based; set-up: dose 10 mg/kg, route subcutaneous; settings: in vivo
In short: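 Free brain level at 1 h after a 10 mg/kg s.c. dose. Total brain concentration was corrected with the measured unbound brain fraction (Fub) and the unbound fraction to plasma proteins (Fup).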

[28] = test system: Rattus norvegicus; test: In-vivo occupancy at PDE2 in sc dosed Wistar rat brain using [3H]labeled compound in presence of 2.5 mg/kg, sc PDE10 inhibitor MP10; assay type: functional, organism-based; set-up: dose 2.5 mg/kg, route subcutaneous
In short: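 Male Wistar rats (n = 3 per dose) were dosed s.c., co-administered with MP10 at 2.5 mg/kg s.c. Ex vivo autoradiography was done on brain slices with the tritiated compound. Occupancy is the inhibition of specific [3H] binding relative to vehicle-treated animals, and ED50 was derived against dose.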

[29] = test system: Rattus norvegicus; test: Increase in cGMP levels in Wistar rat striatum at 10 mg/kg, sc after 1 hr; assay type: functional; settings: route subcutaneous
In short: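 Rats were dosed 10 mg/kg s.c., and striatal cGMP was measured 1 h later against vehicle-dosed animals. Five independent experiments were run (n = 4–5 each), reported as % of vehicle with range.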

[30] = test system: Rattus norvegicus; test: Effect on cAMP levels in Wistar rat striatum at 10 mg/kg, sc after 1 hr; assay type: functional; settings: route subcutaneous
[31] = biological target: Dual specificity calcium/calmodulin-dependent 3',5'-cyclic nucleotide phosphodiesterase 1A (Homo sapiens, UniProt P54750); test: Inhibition of human PDE1A by scintillation counting method
Dual specificity calcium/calmodulin-dependent 3',5'-cyclic nucleotide phosphodiesterase 1A, sequence (P54750 whole entry): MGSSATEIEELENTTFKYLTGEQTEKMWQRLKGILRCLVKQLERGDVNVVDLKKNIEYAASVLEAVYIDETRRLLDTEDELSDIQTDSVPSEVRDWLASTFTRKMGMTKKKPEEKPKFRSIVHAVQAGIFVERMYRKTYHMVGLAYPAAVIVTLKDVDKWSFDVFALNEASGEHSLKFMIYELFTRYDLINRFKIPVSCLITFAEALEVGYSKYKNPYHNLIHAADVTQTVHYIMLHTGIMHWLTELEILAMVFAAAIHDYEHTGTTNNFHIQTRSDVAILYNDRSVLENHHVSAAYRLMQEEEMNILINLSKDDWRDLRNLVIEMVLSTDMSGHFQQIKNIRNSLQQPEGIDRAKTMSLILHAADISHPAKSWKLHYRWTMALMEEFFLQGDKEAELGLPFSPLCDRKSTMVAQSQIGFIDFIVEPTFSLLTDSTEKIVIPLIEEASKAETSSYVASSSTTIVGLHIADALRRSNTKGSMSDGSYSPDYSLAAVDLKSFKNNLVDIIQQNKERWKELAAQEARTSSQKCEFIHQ
In short: (§7)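 IC50 values were calculated from experiments each run at eight concentrations.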

[32] = biological target: cGMP-inhibited 3',5'-cyclic phosphodiesterase 3B (Homo sapiens, UniProt Q13370); test: Inhibition of human PDE3B by scintillation counting method; in short: as §7
cGMP-inhibited 3',5'-cyclic phosphodiesterase 3B, sequence (Q13370 whole entry): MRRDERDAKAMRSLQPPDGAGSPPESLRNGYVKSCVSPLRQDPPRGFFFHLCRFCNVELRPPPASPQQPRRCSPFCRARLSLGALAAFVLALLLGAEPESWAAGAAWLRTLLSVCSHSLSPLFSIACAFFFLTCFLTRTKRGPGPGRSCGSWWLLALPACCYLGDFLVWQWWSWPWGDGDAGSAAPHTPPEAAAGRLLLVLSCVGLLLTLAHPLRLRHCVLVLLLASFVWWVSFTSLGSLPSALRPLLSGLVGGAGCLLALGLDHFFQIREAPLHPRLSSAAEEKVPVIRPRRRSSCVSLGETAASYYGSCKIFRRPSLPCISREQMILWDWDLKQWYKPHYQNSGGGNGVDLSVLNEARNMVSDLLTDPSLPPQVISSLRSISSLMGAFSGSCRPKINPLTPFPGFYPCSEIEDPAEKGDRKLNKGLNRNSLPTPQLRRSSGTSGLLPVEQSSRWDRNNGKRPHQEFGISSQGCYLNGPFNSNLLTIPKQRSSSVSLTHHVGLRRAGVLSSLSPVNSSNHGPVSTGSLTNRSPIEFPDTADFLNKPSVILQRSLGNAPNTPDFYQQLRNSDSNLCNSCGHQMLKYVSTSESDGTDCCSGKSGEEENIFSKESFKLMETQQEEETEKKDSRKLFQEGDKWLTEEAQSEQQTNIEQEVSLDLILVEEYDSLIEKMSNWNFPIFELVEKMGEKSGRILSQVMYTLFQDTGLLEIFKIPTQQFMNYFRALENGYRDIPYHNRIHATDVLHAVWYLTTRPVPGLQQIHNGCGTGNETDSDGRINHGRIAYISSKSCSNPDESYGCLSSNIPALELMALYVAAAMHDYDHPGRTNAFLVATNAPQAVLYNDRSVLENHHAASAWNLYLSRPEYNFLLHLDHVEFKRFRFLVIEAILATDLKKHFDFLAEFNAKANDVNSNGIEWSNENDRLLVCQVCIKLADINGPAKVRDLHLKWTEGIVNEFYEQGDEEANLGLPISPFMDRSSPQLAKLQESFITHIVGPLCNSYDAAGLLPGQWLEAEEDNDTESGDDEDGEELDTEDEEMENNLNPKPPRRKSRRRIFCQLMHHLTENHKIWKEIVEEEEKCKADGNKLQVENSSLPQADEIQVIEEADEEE

[33] = biological target: 3',5'-cyclic-AMP phosphodiesterase 4D (Homo sapiens, UniProt Q08499); test: Inhibition of human PDE4D by scintillation counting method; in short: as §7
3',5'-cyclic-AMP phosphodiesterase 4D, sequence (Q08499 whole entry): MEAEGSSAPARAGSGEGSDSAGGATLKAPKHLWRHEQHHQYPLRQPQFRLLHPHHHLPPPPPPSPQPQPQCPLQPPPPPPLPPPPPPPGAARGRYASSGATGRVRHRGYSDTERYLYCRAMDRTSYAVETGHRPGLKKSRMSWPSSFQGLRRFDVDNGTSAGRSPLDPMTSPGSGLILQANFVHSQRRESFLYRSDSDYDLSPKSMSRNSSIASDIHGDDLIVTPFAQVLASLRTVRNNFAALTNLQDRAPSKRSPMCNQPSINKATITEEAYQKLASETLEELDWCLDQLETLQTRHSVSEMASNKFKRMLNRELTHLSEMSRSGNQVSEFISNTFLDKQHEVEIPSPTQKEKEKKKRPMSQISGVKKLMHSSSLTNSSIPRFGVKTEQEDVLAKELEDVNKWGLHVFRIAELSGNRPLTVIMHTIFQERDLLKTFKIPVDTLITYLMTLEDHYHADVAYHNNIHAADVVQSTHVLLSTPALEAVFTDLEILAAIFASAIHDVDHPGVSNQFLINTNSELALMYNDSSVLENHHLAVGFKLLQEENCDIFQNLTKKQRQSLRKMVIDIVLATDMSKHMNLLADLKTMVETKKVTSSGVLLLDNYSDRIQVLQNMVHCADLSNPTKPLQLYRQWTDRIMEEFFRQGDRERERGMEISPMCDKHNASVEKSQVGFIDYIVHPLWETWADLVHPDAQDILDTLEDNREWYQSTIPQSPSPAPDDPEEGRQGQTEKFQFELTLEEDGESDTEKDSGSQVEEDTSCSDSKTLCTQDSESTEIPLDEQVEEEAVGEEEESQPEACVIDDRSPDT

[34] = biological target: cGMP-specific 3',5'-cyclic phosphodiesterase (Homo sapiens, UniProt O76074); test: Inhibition of human PDE5A3 expressed in Sf9 cells by scintillation counting method; in short: as §7
[35] = biological target: Phosphodiesterase 6; test: Inhibition of human PDE6AB expressed in Sf9 cells by scintillation counting method; in short: as §7
[36] = biological target: Dual 3',5'-cyclic-AMP and -GMP phosphodiesterase 11A (Homo sapiens, UniProt Q9HCR9); test: Inhibition of human PDE11A4 expressed in Sf9 cells by scintillation counting method; in short: as §7
Dual 3',5'-cyclic-AMP and -GMP phosphodiesterase 11A, sequence (Q9HCR9 whole entry): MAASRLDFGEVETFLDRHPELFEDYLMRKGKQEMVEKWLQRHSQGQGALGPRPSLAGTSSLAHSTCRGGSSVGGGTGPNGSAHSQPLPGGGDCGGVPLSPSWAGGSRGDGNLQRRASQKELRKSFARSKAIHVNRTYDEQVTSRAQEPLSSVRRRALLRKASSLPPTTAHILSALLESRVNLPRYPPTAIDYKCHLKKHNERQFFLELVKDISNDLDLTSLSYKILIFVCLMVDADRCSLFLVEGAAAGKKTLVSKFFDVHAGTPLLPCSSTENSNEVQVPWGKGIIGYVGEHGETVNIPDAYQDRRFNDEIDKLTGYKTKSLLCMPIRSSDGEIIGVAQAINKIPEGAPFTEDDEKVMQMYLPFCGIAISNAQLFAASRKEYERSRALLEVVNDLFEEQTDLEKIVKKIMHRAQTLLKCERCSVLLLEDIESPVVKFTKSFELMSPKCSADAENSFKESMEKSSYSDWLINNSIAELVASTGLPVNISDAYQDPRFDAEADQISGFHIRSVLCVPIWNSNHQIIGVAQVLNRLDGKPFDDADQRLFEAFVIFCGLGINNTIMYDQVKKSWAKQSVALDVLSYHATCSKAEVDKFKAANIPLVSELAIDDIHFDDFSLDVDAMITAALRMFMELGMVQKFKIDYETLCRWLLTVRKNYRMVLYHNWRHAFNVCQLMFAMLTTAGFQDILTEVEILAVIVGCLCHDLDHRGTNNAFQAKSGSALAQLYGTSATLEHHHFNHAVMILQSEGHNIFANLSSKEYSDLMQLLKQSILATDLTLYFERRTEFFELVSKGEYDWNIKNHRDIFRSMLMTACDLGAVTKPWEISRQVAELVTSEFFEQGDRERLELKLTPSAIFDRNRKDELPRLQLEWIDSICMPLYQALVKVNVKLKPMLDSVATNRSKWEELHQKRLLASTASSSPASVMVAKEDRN

[37] = biological target: High affinity 3',5'-cyclic-AMP phosphodiesterase 7A (Homo sapiens, UniProt Q13946)
[38] = biological target: High affinity cGMP-specific 3',5'-cyclic phosphodiesterase 9A (Homo sapiens, UniProt O76083)
High affinity cGMP-specific 3',5'-cyclic phosphodiesterase 9A, sequence (O76083 whole entry): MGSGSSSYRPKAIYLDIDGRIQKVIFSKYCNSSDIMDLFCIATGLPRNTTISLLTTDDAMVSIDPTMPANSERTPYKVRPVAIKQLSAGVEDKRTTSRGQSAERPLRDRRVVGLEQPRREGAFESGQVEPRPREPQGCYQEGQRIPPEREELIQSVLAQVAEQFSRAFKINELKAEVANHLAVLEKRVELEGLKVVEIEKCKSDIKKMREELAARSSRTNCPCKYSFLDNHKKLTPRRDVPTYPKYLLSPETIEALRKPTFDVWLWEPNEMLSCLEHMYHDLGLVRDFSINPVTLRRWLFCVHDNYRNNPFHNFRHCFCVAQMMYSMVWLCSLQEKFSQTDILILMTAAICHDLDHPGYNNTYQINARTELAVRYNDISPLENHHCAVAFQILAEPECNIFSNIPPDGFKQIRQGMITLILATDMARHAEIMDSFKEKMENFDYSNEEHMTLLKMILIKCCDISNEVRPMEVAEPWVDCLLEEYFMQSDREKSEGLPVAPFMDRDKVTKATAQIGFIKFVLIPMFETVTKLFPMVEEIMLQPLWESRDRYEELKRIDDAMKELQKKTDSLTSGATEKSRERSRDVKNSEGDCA

[39] = Selectivity index, ratio of IC50 for rat PDE10A to IC50 for human PDE2A
[40] = Ratio of drug level in brain to plasma in rat at 10 mg/kg, po after 30 mins; assay type: ADME, organism-based; set-up: dose 10 mg/kg, route oral; settings: read-out: BPR
[41] = Plasma concentration in rat at 10 mg/kg, po after 30 mins; assay type: ADME, organism-based; set-up: dose 10 mg/kg, route oral
[42] = Drug level in rat brain at 10 mg/kg, po after 30 mins; assay type: ADME, organism-based; set-up: dose 10 mg/kg, route oral; settings: read-out: Drug uptake

- IC50 [1]: 0.106 µM
SMILES: COc1ccc(Cl)c(-c2nnc3c(C)nc4ccc(CN5CCOCC5)cc4n23)c1

- remaining at 0.25 h [2]: 0%
- remaining at 0.25 h [3]: 0%
- solubility [4]: 4 mg/mL (≈ 9.25 mM)
- solubility [5]: 15 mg/mL (≈ 34.7 mM)
- solubility [6]: 16 mg/mL (≈ 37 mM)
- IC50 [7]: > 10 µM
- IC50 [8]: > 10 µM
- Cp [10]: BLD
- Drug uptake [11]: BLD
- Kp at 0.5 h [12]: 1.4
- Kp at 1 h [13]: 1.1
- Kp at 2 h [14]: 1.1
- Kp at 4 h [15]: 1.1
- Kp at 7 h [16]: 0.93
- half-life [17]: 18.6 min
- clearance [18]: 130 mL/min/kg
- Vd [19]: 2.7 L/kg
- AUC(0-inf) [20]: 305 ng·h/mL
- half-life [21]: 60 min
- Cmax [22]: 658 ng/mL
- Tmax [23]: 40.2 min
- AUC(0-inf) [24]: 1670 ng·h/mL
- fraction unbound [25]: 0.14
- fraction unbound [26]: 0.31
- Drug uptake(free) [27]: 67 nM
- EC50 [28]: 0.021 µM
- IC50 [31]: > 10 µM
- IC50 [32]: > 10 µM
- IC50 [33]: > 10 µM
- IC50 [34]: > 10 µM
- IC50 [35]: > 10 µM
- IC50 [36]: 2.14 µM
- IC50 [37]: > 10 µM
- IC50 [38]: > 10 µM
SMILES: CCCCOc1cncc(-c2nnc3c(C)nc4ccc(CN5CCOCC5)cc4n23)c1
- Activity [9]: Non-toxic
- ED50 ([28]; sc, route subcutaneous): 4.3 mg/kg
- Activity [29]: 251%
- Activity [30]: 109%

- Ratio IC50 [39]: 13
SMILES: Cc1nc2ccc(CN3CCOCC3)cc2n2c(-c3ccccc3Cl)nnc12

- IC50 [1]: > 10 µM
SMILES: Cc1nc2ccc(CN3CCOCC3)cc2n2c(-c3cncc(OC(C)C)c3)nnc12

- Kp at 0.5 h [40]: 0.05
- concentration at 0.5 h [41]: 72.9 ng/mL
- concentration at 0.5 h [42]: 3.6 ng/g
SMILES: COc1ccc(Cc2nn3c([C@@H](CCCc4ccccc4)[C@@H](C)O)nc(C)c3c(=O)[nH]2)cc1OC
